Measurements published in ChEMBL document CHEMBL3593190, “Triterpenoids with Promoting Effects on the Differentiation of PC12 Cells from the Steamed Roots of Panax notoginseng” (J Nat Prod, 2015).

How the values were obtained:
PC-12 = assay: Neurotrophic activity in rat PC12 cells assessed as stimulation of NGF-induced neurite outgrowth at 10 uM after 72 hrs by phase-contrast microscopic analysis relative to control; format: functional
How it was run: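 PC12 cells kept in F12 with 12.5% horse serum and 2.5% FBS at 37 °C, 5% CO2, then seeded at 5 × 10^4 cells/mL on poly-L-lysine. After 24 h, medium switched to 10 μM compound (DMSO, final 0.05%) plus 5 ng/mL NGF; controls: no NGF, 5 ng/mL or 50 ng/mL NGF. After 72 h, phase-contrast scoring: neurite ≥ soma diameter; % neurite-bearing cells, ≥100 cells/view, 5 views/well.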

A549 = assay: Cytotoxicity against human A549 cells; format: functional, cell-based
MCF7 = assay: Cytotoxicity against human MCF7 cells; format: functional, cell-based
SW480 = assay: Cytotoxicity against human SW480 cells; format: functional, cell-based
[1] = Cytotoxicity against human […] cells; format: functional, cell-based
HL-60 = assay: Cytotoxicity against human HL60 cells; format: functional, cell-based
Human alphaherpesvirus 2 = assay: Antiviral activity against HSV2; format: functional, organism-based
Human alphaherpesvirus 1 = assay: Antiviral activity against HSV1; format: functional, organism-based

In the case of `CC(C)=CCC[C@@](C)(O)[C@H]1CC[C@]2(C)[C@@H]1[C@H](O)C[C@@H]1[C@@]3(C)CC[C@H](O)C(C)(C)[C@@H]3[C@@H](O[C@@H]3O[C@H](CO)[C@@H](O)[C@H](O)[C@H]3O)C[C@]12C`, the Activity (PC-12) is reported as 8.5%, the IC50 (A549) is reported as > 10 µM and the IC50 (MCF7) is reported as > 10 µM. The IC50 (SW480) was > 10 µM, the IC50 [1] was > 10 µM and the IC50 (HL-60) was > 10 µM.
`CC(C)=CCC[C@](C)(O)[C@H]1CC[C@]2(C)[C@@H]1[C@H](O)C[C@@H]1[C@@]3(C)CC[C@H](O[C@@H]4O[C@H](CO)[C@@H](O)[C@H](O)[C@H]4O[C@@H]4O[C@H](CO)[C@@H](O)[C@H](O)[C@H]4O[C@@H]4OC[C@@H](O)[C@H](O)[C@H]4O)C(C)(C)[C@@H]3CC[C@]12C` showed an EC50 (Human alphaherpesvirus 2) of 19.4 µM and an EC50 (Human alphaherpesvirus 1) of 16.5 µM.
For `CO[C@@H](/C=C(\C)[C@H]1CC[C@]2(C)[C@@H]1[C@H](O)C[C@@H]1[C@@]3(C)CC[C@H](O)C(C)(C)[C@@H]3[C@@H](O[C@@H]3O[C@H](CO)[C@@H](O)[C@H](O)[C@H]3O)C[C@]12C)[C@@H]1OC1(C)C`, the Activity (PC-12) was 11.6%, the IC50 (A549) was > 10 µM and the IC50 (MCF7) was > 10 µM. The IC50 (SW480) was > 10 µM, the IC50 [1] was > 10 µM and the IC50 (HL-60) was > 10 µM.
For `CC(C)=CCC[C@@](C)(O)[C@H]1CC[C@]2(C)[C@@H]1[C@H](O)C[C@@H]1[C@@]3(C)CC[C@H](O[C@@H]4O[C@H](CO)[C@@H](O)[C@H](O)[C@H]4O[C@@H]4O[C@H](CO)[C@@H](O)[C@H](O)[C@H]4O)C(C)(C)[C@@H]3CC[C@]12C`, the Activity (PC-12) was 9.5%, the IC50 (A549) was > 10 µM and the IC50 (MCF7) was > 10 µM. The IC50 (SW480) was > 10 µM, the IC50 [1] was > 10 µM and the IC50 (HL-60) was > 10 µM.
For `CC(C)(O)[C@@H](O)/C=C/[C@](C)(O)[C@H]1CC[C@]2(C)[C@@H]1[C@H](O)C[C@@H]1[C@@]3(C)CC[C@H](O[C@@H]4O[C@H](CO)[C@@H](O)[C@H](O)[C@H]4O[C@@H]4O[C@H](CO)[C@@H](O)[C@H](O)[C@H]4O)C(C)(C)[C@@H]3CC[C@]12C`, the Activity (PC-12) was 8.2%, the IC50 (A549) was > 10 µM and the IC50 (MCF7) was > 10 µM. The IC50 (SW480) was > 10 µM, the IC50 [1] was > 10 µM and the IC50 (HL-60) was > 10 µM.
In the case of `C/C(=C/[C@@H](O)[C@H](O)C(C)(C)O)[C@H]1CC[C@]2(C)[C@@H]1[C@H](O)C[C@@H]1[C@@]3(C)CC[C@H](O)C(C)(C)[C@@H]3[C@@H](O[C@@H]3O[C@H](CO)[C@@H](O)[C@H](O)[C@H]3O)C[C@]12C`, the Activity (PC-12) is reported as 10.9%, the IC50 (A549) is reported as > 10 µM and the IC50 (MCF7) is reported as > 10 µM. For the same compound, the IC50 (SW480) was > 10 µM, the IC50 [1] was > 10 µM and the IC50 (HL-60) was > 10 µM.
For `C=C(CCCC(C)(C)O)[C@H]1CC[C@]2(C)[C@@H]1[C@H](O)C[C@@H]1[C@@]3(C)CC[C@H](O)C(C)(C)[C@@H]3[C@@H](O[C@@H]3O[C@H](CO)[C@@H](O)[C@H](O)[C@H]3O)C[C@]12C`, the Activity (PC-12) was 8.3%, the IC50 (A549) was > 10 µM and the IC50 (MCF7) was > 10 µM. The IC50 (SW480) was > 10 µM, the IC50 [1] was > 10 µM and the IC50 (HL-60) was > 10 µM.
With `CC(=O)OC[C@H]1O[C@@H](O[C@H]2[C@H](O[C@H]3CC[C@]4(C)[C@H]5C[C@@H](O)[C@@H]6[C@@H]([C@](C)(O)CCC=C(C)C)CC[C@@]6(C)[C@]5(C)CC[C@H]4C3(C)C)O[C@H](CO)[C@@H](O)[C@@H]2O)[C@H](O)[C@@H](O)[C@@H]1O` the Activity (PC-12) was 13.4%, the IC50 (A549) was > 10 µM and the IC50 (MCF7) was > 10 µM. The IC50 (SW480) was > 10 µM, the IC50 [1] was > 10 µM and the IC50 (HL-60) was > 10 µM.
With `CC(=O)OC[C@H]1O[C@@H](O[C@H]2[C@H](O[C@H]3CC[C@]4(C)[C@H]5C[C@@H](O)[C@@H]6[C@@H]([C@@](C)(O)CCC=C(C)C)CC[C@@]6(C)[C@]5(C)CC[C@H]4C3(C)C)O[C@H](CO)[C@@H](O)[C@@H]2O)[C@H](O)[C@@H](O)[C@@H]1O` the Activity (PC-12) was 9.3%, the IC50 (A549) was > 10 µM and the IC50 (MCF7) was > 10 µM. For the same compound, the IC50 (SW480) was > 10 µM, the IC50 [1] was > 10 µM and the IC50 (HL-60) was > 10 µM.
With `C/C(=C\C[C@H](O)C(C)(C)O)[C@H]1CC[C@]2(C)[C@@H]1[C@H](O)C[C@@H]1[C@@]3(C)CC[C@H](O)C(C)(C)[C@@H]3[C@@H](O[C@@H]3O[C@H](CO)[C@@H](O)[C@H](O)[C@H]3O)C[C@]12C` the Activity (PC-12) was 9.3%, the IC50 (A549) was > 10 µM and the IC50 (MCF7) was > 10 µM. The IC50 (SW480) was > 10 µM, the IC50 [1] was > 10 µM and the IC50 (HL-60) was > 10 µM.
With `C/C(=C/[C@H](O)[C@@H](O)C(C)(C)O)[C@H]1CC[C@]2(C)[C@@H]1[C@H](O)C[C@@H]1[C@@]3(C)CC[C@H](O)C(C)(C)[C@@H]3[C@@H](O[C@@H]3O[C@H](CO)[C@@H](O)[C@H](O)[C@H]3O)C[C@]12C` the Activity (PC-12) was 11.4%, the IC50 (A549) was > 10 µM and the IC50 (MCF7) was > 10 µM. For the same compound, the IC50 (SW480) was > 10 µM, the IC50 [1] was > 10 µM and the IC50 (HL-60) was > 10 µM.
With `C=C(CCC=C(C)C)[C@H]1CC[C@]2(C)[C@@H]1[C@H](O)C[C@@H]1[C@@]3(C)CC[C@H](O[C@@H]4O[C@H](CO)[C@@H](O)[C@H](O)[C@H]4O)C(C)(C)[C@@H]3CC[C@]12C` the Activity (PC-12) was 8.9%, the IC50 (A549) was > 10 µM and the IC50 (MCF7) was > 10 µM. For the same compound, the IC50 (SW480) was > 10 µM, the IC50 [1] was > 10 µM and the IC50 (HL-60) was > 10 µM.
With `CO[C@@H](/C=C(\C)[C@H]1CC[C@]2(C)[C@@H]1[C@H](O)C[C@@H]1[C@@]3(C)CC[C@H](O[C@@H]4O[C@H](CO)[C@@H](O)[C@H](O)[C@H]4O[C@@H]4O[C@H](CO)[C@@H](O)[C@H](O)[C@H]4O)C(C)(C)[C@@H]3CC[C@]12C)[C@@H]1OC1(C)C` the Activity (PC-12) was 11.4%, the IC50 (A549) was > 10 µM and the IC50 (MCF7) was > 10 µM. For the same compound, the IC50 (SW480) was > 10 µM, the IC50 [1] was > 10 µM and the IC50 (HL-60) was > 10 µM.
In the case of `C/C(=C\[C@@H](O)[C@H](O)C(C)(C)O)[C@H]1CC[C@]2(C)[C@@H]1[C@H](O)C[C@@H]1[C@@]3(C)CC[C@H](O)C(C)(C)[C@@H]3[C@@H](O[C@@H]3O[C@H](CO)[C@@H](O)[C@H](O)[C@H]3O)C[C@]12C`, the Activity (PC-12) is reported as 9.9%, the IC50 (A549) is reported as > 10 µM and the IC50 (MCF7) is reported as > 10 µM. The IC50 (SW480) was > 10 µM, the IC50 [1] was > 10 µM and the IC50 (HL-60) was > 10 µM.
For `CC(C)(O)[C@H](O)/C=C/[C@](C)(O)[C@H]1CC[C@]2(C)[C@@H]1[C@H](O)C[C@@H]1[C@@]3(C)CC[C@H](O[C@@H]4O[C@H](CO)[C@@H](O)[C@@H](O)[C@H]4O[C@@H]4O[C@H](CO)[C@@H](O)[C@H](O)[C@H]4O)C(C)(C)[C@@H]3CC[C@]12C`, the Activity (PC-12) was 10.8%, the IC50 (A549) was > 10 µM and the IC50 (MCF7) was > 10 µM. For the same compound, the IC50 (SW480) was > 10 µM, the IC50 [1] was > 10 µM and the IC50 (HL-60) was > 10 µM.
In the case of `CC(C)(O)CCC[C@@](C)(O)[C@H]1CC[C@]2(C)[C@@H]1[C@H](O)C[C@@H]1[C@@]3(C)CC[C@H](O)C(C)(C)[C@@H]3[C@@H](O[C@@H]3O[C@H](CO)[C@@H](O)[C@H](O)[C@H]3O)C[C@]12C`, the Activity (PC-12) is reported as 8.6%, the IC50 (A549) is reported as > 10 µM and the IC50 (MCF7) is reported as > 10 µM. The IC50 (SW480) was > 10 µM, the IC50 [1] was > 10 µM and the IC50 (HL-60) was > 10 µM.
